Reference: ChEMBL document CHEMBL4251549, “Design, synthesis and biological evaluation of nitrogen-containing macrocyclic bisbibenzyl derivatives as potent anticancer agents by targeting the lysosome” (Eur J Med Chem, 2017)
Activity calls are given as the source filed them. The rule behind the calls is not given here.

Legend:
[1] = test system: A549; test: Antiproliferative activity in human A549 cells at 1.5 to 3 uM up to 20 hrs by xCELLigence RTCA SP based cellular impedance analysis; format: functional, cell-based
How it was run: (§1)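 After compound treatment, A549 cells plated at 2000 cells/well on E-plates. Proliferation tracked over time as real-time cellular impedance on an xCELLigence RTCA DP instrument. Hydroxychloroquine was the positive control. Representative of three independent experiments.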

[2] = test system: A549; test: Induction of lysosomal rupture in human A549 cells 2 to 4 uM after 6 hrs by LysoTracker/AO dye based flow cytometric analysis; format: functional, cell-based
How it was run: (§2)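 A549 treated 6 h, then exposed to LysoTracker Red (50 nm) or acridine orange (5 mg/mL). Loss of lysosomal dye retention measured by flow cytometry on a FACSCalibur.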

[3] = test system: A549; test: Induction of apoptosis in human A549 cells assessed as cell shrinkage at 2 to 4 uM after 8 hrs by DAPI staining based fluorescence microscopic analysis; format: functional
How it was run: (§3)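 A549 seeded on glass coverslips at 5 × 10^4/mL and grown 24 h, then treated 8 h. Washed in cold PBS and fixed in cold methanol/acetone (1:1). Stained with DAPI ([…]) for 10 min at room temperature, washed with PBS/Triton X-100, mounted in PBS:glycerol 1:1. Nuclear morphology examined by fluorescence microscopy.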

[4] = test system: A549; test: Antiproliferative activity in human A549 cells at 1.5 to 3 uM after 60 hrs by xCELLigence RTCA SP based cellular impedance analysis; format: functional, cell-based; how it was run: as §1
[5] = test system: A549; test: Induction of lysosomal rupture in human A549 cells 2 to 4 uM after 6 hrs by LysoTracker/AO dye based confocal microscopic analysis; format: functional, cell-based
How it was run: (§4)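 A549 treated 6 h, then loaded with LysoTracker Red (50 nm) or acridine orange (5 mg/mL). Lysosomal integrity imaged by confocal microscopy, with rupture scored as "pale cells" showing fewer dye-accumulating lysosomes.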

[6] = test system: A549; test: Antiproliferative activity in human A549 cells at 1.5 to 3 uM up to 5 hrs by xCELLigence RTCA SP based cellular impedance analysis; format: functional, cell-based; how it was run: as §1
[7] = test system: K562; test: Antiproliferative activity in human K562 cells after 48 hrs by MTT assay; format: functional, cell-based; settings: K562, 48 h
How it was run: (§5)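 Cells exposed to compound for 48 h. Viability read by MTT, with absorbance of the solubilised MTT product at 570 nm. IC50 derived from at least three independent experiments.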

[8] = test system: MCF7; test: Antiproliferative activity in human MCF7 cells after 48 hrs by MTT assay; format: functional, cell-based; settings: MCF7, 48 h; how it was run: as §5
[9] = test system: A549; test: Antiproliferative activity in human A549 cells after 48 hrs by MTT assay; format: functional, cell-based; settings: A549, 48 h; how it was run: as §5
[10] = test system: A549; test: Antiproliferative activity in human A549 cells at 25 ug/ml up to 20 hrs by xCELLigence RTCA SP based cellular impedance analysis; format: functional, cell-based; how it was run: as §1
[11] = test system: A549; test: Induction of apoptosis in human A549 cells assessed as necrotic cells at 50 ug/ml after 8 hrs by Annexin V-FITC/propidium iodide staining based flow cytometry (reference value: 0.06%); format: functional
How it was run: (§6)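 A549 seeded at 5 × 10^5 per well and exposed to varying concentrations for 8 h. Harvested, washed twice in ice-cold PBS (0.01 M, pH 7.2), spun 5 min at 200 g, then stained with Annexin V-FITC/PI. Analysed by flow cytometry: Annexin V+/PI− scored apoptotic, double-positive necrotic or late apoptotic. Mean ± SD of three independent experiments.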

[12] = test system: A549; test: Induction of apoptosis in human A549 cells assessed as late apoptotic cells at 50 ug/ml after 8 hrs by Annexin V-FITC/propidium iodide staining based flow cytometry (reference value: 0.02%); format: functional; how it was run: as §6
[13] = test system: A549; test: Induction of apoptosis in human A549 cells assessed as early apoptotic cells at 50 ug/ml after 8 hrs by Annexin V-FITC/propidium iodide staining based flow cytometry (reference value: 0.03%); format: functional; how it was run: as §6
[14] = test system: A549; test: Antiproliferative activity in human A549 cells at 25 ug/ml after 60 hrs by […] based cellular impedance analysis; format: functional, cell-based
[15] = test system: K562; test: Potency index, ratio of ADR IC50 to compound IC50 for antiproliferative activity in human K562 cells; format: functional
[16] = test system: MCF7; test: Potency index, ratio of ADR IC50 to compound IC50 for antiproliferative activity in human MCF7 cells; format: functional
[17] = test system: A549; test: Induction of apoptosis in human A549 cells assessed as necrotic cells at 1 uM after 8 hrs by Annexin V-FITC/propidium iodide staining based flow cytometry (reference value: 0.06%); format: functional; how it was run: as §6
[18] = test system: A549; test: Induction of apoptosis in human A549 cells assessed as late apoptotic cells at 1 uM after 8 hrs by Annexin V-FITC/propidium iodide staining based flow cytometry (reference value: 0.02%); format: functional; how it was run: as §6
[19] = test system: A549; test: Induction of apoptosis in human A549 cells assessed as cell shrinkage at 0.5 to 1 uM after 8 hrs by DAPI staining based fluorescence microscopic analysis; format: functional; how it was run: as §3
[20] = test system: A549; test: Induction of apoptosis in human A549 cells assessed as formation of granular apoptotic body at 0.5 to 1 uM after 8 hrs by DAPI staining based fluorescence microscopic analysis; format: functional, cell-based; how it was run: as §3
[21] = test system: A549; test: Induction of apoptosis in human A549 cells assessed as early apoptotic cells at 1 uM after 8 hrs by Annexin V-FITC/propidium iodide staining based flow cytometry (reference value: 0.03%); format: functional; how it was run: as §6
[22] = test system: A549; test: Potency index, ratio of ADR IC50 to compound IC50 for antiproliferative activity in human A549 cells; format: functional
[23] = test system: A549; test: Induction of lysosomal rupture in human A549 cells 1 to 2 uM after 6 hrs by LysoTracker/AO dye based flow cytometric analysis; format: functional, cell-based; how it was run: as §2
[24] = test system: A549; test: Induction of lysosomal rupture in human A549 cells 1 to 2 uM after 6 hrs by LysoTracker/AO dye based confocal microscopic analysis; format: functional, cell-based; how it was run: as §4

`Oc1cc2ccc1-c1c(ccc(CN3CCCC3)c1O)CCc1ccc(cc1)Oc1cc(cc(CN3CCCC3)c1O)CC2` was tested, and the Activity [1] was “Active”, the Activity [2] was “Active” and the Activity [3] was “Active”. For the same compound, the Activity [4] was “Active”, the Activity [5] was “Active” and the Activity [6] was “Active”. For the same compound, the IC50 [7] was 800 nM, the IC50 [8] was 430 nM and the IC50 [9] was 990 nM.
With `CCN(CCO)CCCC(C)Nc1ccnc2cc(Cl)ccc12` (configuration not stated) [HYDROXYCHLOROQUINE] the Activity [10] was “Active”, the Activity [11] was 10.37% and the Activity [12] was 2.85%. The Activity [13] was 2.96% and the Activity [14] was “Active”.
`CN(C)CCOc1ccc2cc1Oc1ccc(cc1)CCc1cccc(OCCN(C)C)c1-c1ccc(cc1OCCN(C)C)CC2` was tested, and the “Ratio IC50” value [15] was 3 - 10, the “Ratio IC50” value [16] was 3 - 10 and the Activity [17] was 52.68%. For the same compound, the Activity [18] was 26.69%, the Activity [19] was “Active” and the Activity [20] was “Active”. The Activity [21] was 0.55%, the IC50 [7] was 190 nM and the “Ratio IC50” value [22] was 3 - 10. The IC50 [8] was 230 nM, the Activity [23] was “Active” and the Activity [24] was “Active”. For the same compound, the IC50 [9] was 510 nM.
